# Laboratory results from ChEMBL document CHEMBL1926642, “Relevance of the C-5 position to schweinfurthin induced cytotoxicity” (2011).
# Experiments:
# Type in all cases: functional
# HL-60(TB) = assay: Growth inhibition of human HL-60(TB) cells after 48 hrs by sulforhodamine B assay; conditions: HL-60, 48 h
# Outline: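 Run in the NCI 60 cell-line screen as the full 5-dose assay that follows initial single-dose testing; GI50 is read from the dose series.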
# K562 = assay: Growth inhibition of human K562 cells after 48 hrs by sulforhodamine B assay; conditions: K562, 48 h
# RPMI-8226 = assay: Growth inhibition of human RPMI8226 cells after 48 hrs by sulforhodamine B assay; conditions: RPMI-8226, 48 h
# NCI-H226 = assay: Growth inhibition of human NCI-H226 cells after 48 hrs by sulforhodamine B assay; conditions: NCI-H226, 48 h
# NCI-H23 = assay: Growth inhibition of human NCI-H23 cells after 48 hrs by sulforhodamine B assay; conditions: NCI-H23, 48 h
# NCI-H322M = assay: Growth inhibition of human NCI-H322M cells after 48 hrs by sulforhodamine B assay
# A549 = assay: Growth inhibition of human A549 cells after 48 hrs by sulforhodamine B assay; conditions: A549, 48 h
# NCI-H460 = assay: Growth inhibition of human NCI-H460 cells after 48 hrs by sulforhodamine B assay; conditions: NCI-H460, 48 h
# HCT-15 = assay: Growth inhibition of human HCT15 cells after 48 hrs by sulforhodamine B assay; conditions: HCT-15, 48 h
# KM12 = assay: Growth inhibition of human KM12 cells after 48 hrs by sulforhodamine B assay; conditions: KM12, 48 h
# SW-620 = assay: Growth inhibition of human SW620 cells after 48 hrs by sulforhodamine B assay; conditions: SW-620, 48 h
# SF-539 = assay: Growth inhibition of human SF539 cells after 48 hrs by sulforhodamine B assay; conditions: SF-539, 48 h
# SNB-75 = assay: Growth inhibition of human SNB75 cells after 48 hrs by sulforhodamine B assay; conditions: SNB-75, 48 h
# MDA-MB-435 = assay: Growth inhibition of human MDA-MB-435 cells after 48 hrs by sulforhodamine B assay; conditions: MDA-MB-435, 48 h
# SK-MEL-2 = assay: Growth inhibition of human SK-MEL-2 cells after 48 hrs by sulforhodamine B assay; conditions: SK-MEL-2, 48 h
# SK-MEL-28 = assay: Growth inhibition of human SK-MEL-28 cells after 48 hrs by sulforhodamine B assay; conditions: SK-MEL-28, 48 h
# SK-MEL-5 = assay: Growth inhibition of human SK-MEL-5 cells after 48 hrs by sulforhodamine B assay; conditions: SK-MEL-5, 48 h
# UACC-257 = assay: Growth inhibition of human UACC257 cells after 48 hrs by sulforhodamine B assay; conditions: UACC-257, 48 h
# OVCAR-3 = assay: Growth inhibition of human OVCAR3 cells after 48 hrs by sulforhodamine B assay; conditions: OVCAR-3, 48 h
# OVCAR-4 = assay: Growth inhibition of human OVCAR4 cells after 48 hrs by sulforhodamine B assay; conditions: OVCAR-4, 48 h
# OVCAR-5 = assay: Growth inhibition of human OVCAR5 cells after 48 hrs by sulforhodamine B assay; conditions: OVCAR-5, 48 h
# SK-OV-3 = assay: Growth inhibition of human SKOV3 cells after 48 hrs by sulforhodamine B assay; conditions: SK-OV-3, 48 h
# 786-0 = assay: Growth inhibition of human 786-0 cells after 48 hrs by sulforhodamine B assay; conditions: 786-0, 48 h
# A498 = assay: Growth inhibition of human A498 cells after 48 hrs by sulforhodamine B assay; conditions: A498, 48 h
# CAKI-1 = assay: Growth inhibition of human Caki1 cells after 48 hrs by sulforhodamine B assay; conditions: CAKI-1, 48 h
# SN12C = assay: Growth inhibition of human SN12C cells after 48 hrs by sulforhodamine B assay
# TK-10 = assay: Growth inhibition of human TK10 cells after 48 hrs by sulforhodamine B assay; conditions: TK-10, 48 h
# PC-3 = assay: Growth inhibition of human PC3 cells after 48 hrs by sulforhodamine B assay; conditions: PC-3, 48 h
# MDA-MB-231 = assay: Growth inhibition of human MDA-MB-231/ATCC cells after 48 hrs by sulforhodamine B assay; conditions: MDA-MB-231, 48 h
# [1] = Growth inhibition of human Hs 578T cells after 48 hrs by sulforhodamine B assay
# BT-549 = assay: Growth inhibition of human BT549 cells after 48 hrs by sulforhodamine B assay; conditions: BT-549, 48 h
# T47D = assay: Growth inhibition of human T47D cells after 48 hrs by sulforhodamine B assay
# [2] = read-out: pLC50 (the source's name) (converted)
smiles,measurement,setting,value
COCOc1cc(/C=C/c2cc(C=O)c3c(c2)C[C@@H]2C(C)(C)[C@H](O)CC[C@@]2(C)O3)cc(OC)c1C/C=C(\C)CCC=C(C)C,GI50,HL-60(TB),3.55 µM
same,CC50,HL-60(TB); [2],> 100 µM
same,TGI,HL-60(TB); read-out: pTGI (converted),60.3 µM
same,GI50,K562,4.37 µM
same,LC50,K562,> 100 µM
same,TGI,K562; read-out: pTGI (converted),47.9 µM
same,GI50,RPMI-8226,1.17 µM
same,LC50,RPMI-8226,> 100 µM
same,TGI,RPMI-8226; read-out: pTGI (converted),> 100 µM
same,GI50,NCI-H226,28.2 µM
same,LC50,NCI-H226,> 100 µM
same,TGI,NCI-H226; read-out: pTGI (converted),> 100 µM
same,GI50,NCI-H23,11 µM
same,LC50,NCI-H23,> 100 µM
same,TGI,NCI-H23; read-out: pTGI (converted),> 100 µM
same,GI50,NCI-H322M,89.1 µM
same,LC50,NCI-H322M,> 100 µM
same,TGI,NCI-H322M; read-out: pTGI (converted),> 100 µM
same,LC50,A549,> 100 µM
same,GI50,A549; read-out: GI50,7.8 µM
same,GI50,A549; read-out: pGI50 (converted),7.76 µM
same,TGI,A549; read-out: pTGI (converted),> 100 µM
same,GI50,NCI-H460,5.89 µM
same,LC50 (concentration killing 50% of cells),NCI-H460,> 100 µM
same,TGI,NCI-H460; read-out: pTGI (converted),> 100 µM
same,GI50,HCT-15,3.31 µM
same,LC50,HCT-15,> 100 µM
same,TGI,HCT-15; read-out: pTGI (converted),51.3 µM
same,GI50,KM12,7.94 µM
same,LC50,KM12,> 100 µM
same,TGI,KM12; read-out: pTGI (converted),75.9 µM
same,GI50,SW-620,10.2 µM
same,LC50,SW-620,> 100 µM
same,TGI,SW-620; read-out: pTGI (converted),44.7 µM
same,GI50,SF-539,0.891 µM
same,LC50,SF-539,> 100 µM
same,TGI,SF-539; read-out: pTGI (converted),12.9 µM
same,GI50,SNB-75,1.62 µM
same,LC50,SNB-75,> 100 µM
same,TGI,SNB-75; read-out: pTGI (converted),> 100 µM
same,GI50,MDA-MB-435,6.76 µM
same,LC50,MDA-MB-435,> 100 µM
same,TGI,MDA-MB-435; read-out: pTGI (converted),69.2 µM
same,GI50,SK-MEL-2,12.9 µM
same,LC50,SK-MEL-2,> 100 µM
same,TGI,SK-MEL-2; read-out: pTGI (converted),> 100 µM
same,GI50,SK-MEL-28,2.95 µM
same,CC50,SK-MEL-28; [2],> 100 µM
same,TGI,SK-MEL-28; read-out: pTGI (converted),> 100 µM
same,GI50,SK-MEL-5,7.24 µM
same,LC50,SK-MEL-5,58.9 µM
same,TGI,SK-MEL-5; read-out: pTGI (converted),22.9 µM
same,GI50,UACC-257,3.98 µM
same,LC50,UACC-257,> 100 µM
same,TGI,UACC-257; read-out: pTGI (converted),49 µM
same,GI50,OVCAR-3,27.5 µM
same,LC50,OVCAR-3,> 100 µM
same,TGI,OVCAR-3; read-out: pTGI (converted),> 100 µM
same,GI50,OVCAR-4,6.92 µM
same,LC50,OVCAR-4,> 100 µM
same,TGI,OVCAR-4; read-out: pTGI (converted),> 100 µM
same,GI50,OVCAR-5,11.7 µM
same,LC50,OVCAR-5,> 100 µM
same,TGI,OVCAR-5; read-out: pTGI (converted),> 100 µM
same,GI50,SK-OV-3,41.7 µM
same,LC50,SK-OV-3,> 100 µM
same,TGI,SK-OV-3; read-out: pTGI (converted),> 100 µM
same,GI50,786-0,1.02 µM
same,CC50,786-0; [2],> 100 µM
same,TGI,786-0; read-out: pTGI (converted),> 100 µM
same,GI50,A498,7.59 µM
same,LC50,A498,> 100 µM
same,TGI,A498; read-out: pTGI (converted),> 100 µM
same,GI50,CAKI-1,3.98 µM
same,LC50,CAKI-1,> 100 µM
same,TGI,CAKI-1; read-out: pTGI (converted),> 100 µM
same,GI50,SN12C,14.8 µM
same,LC50,SN12C,> 100 µM
same,TGI,SN12C; read-out: pTGI (converted),> 100 µM
same,GI50,TK-10,25.1 µM
same,LC50,TK-10,> 100 µM
same,TGI,TK-10; read-out: pTGI (converted),> 100 µM
same,GI50,PC-3,8.13 µM
same,CC50,PC-3; [2],> 100 µM
same,TGI,PC-3; read-out: pTGI (converted),> 100 µM
same,GI50,MDA-MB-231,3.39 µM
same,CC50,MDA-MB-231; [2],> 100 µM
same,TGI,MDA-MB-231; read-out: pTGI (converted),15.8 µM
same,GI50,[1],1.74 µM
same,CC50,[1]; [2],> 100 µM
same,TGI,[1]; read-out: pTGI (converted),> 100 µM
same,GI50,BT-549,3.89 µM
same,LC50,BT-549,> 100 µM
same,TGI,BT-549; read-out: pTGI (converted),63.1 µM
same,GI50,T47D,13.5 µM
same,LC50,T47D,> 100 µM
same,TGI,T47D; read-out: pTGI (converted),> 100 µM
